Experimental data from ChEMBL document CHEMBL3751758, “Cysteine-Rich Peptide Family with Unusual Disulfide Connectivity from Jasminum sambac” (J Nat Prod, 2015).
Active and inactive are the calls of the source. The rule behind the calls is not given here. Bridge positions count the residues as written; N and C are the ends. Peptide text beside a SMILES is read from it.

Legend:
[1] = Stability of the compound in NH4HCO3 buffer assessed as trypsin (unknown origin)-mediated degradation at pH 7.8 at 37 degC after 1 hr by UPLC analysis; type: ADME; conditions: human, pH 7.8, 1 h
Carboxypeptidase A1 = molecular target: T1, Carboxypeptidase A1 (Homo sapiens, UniProt P15085); experiment: Stability of the compound in Tris buffer assessed as carboxypeptidase A (unknown origin)-mediated compound degradation at pH 7.5 at 37 degC after 4 hrs by UPLC analysis; type: ADME; conditions: pH 7.5, 4 h
T1 sequence (P15085 whole entry): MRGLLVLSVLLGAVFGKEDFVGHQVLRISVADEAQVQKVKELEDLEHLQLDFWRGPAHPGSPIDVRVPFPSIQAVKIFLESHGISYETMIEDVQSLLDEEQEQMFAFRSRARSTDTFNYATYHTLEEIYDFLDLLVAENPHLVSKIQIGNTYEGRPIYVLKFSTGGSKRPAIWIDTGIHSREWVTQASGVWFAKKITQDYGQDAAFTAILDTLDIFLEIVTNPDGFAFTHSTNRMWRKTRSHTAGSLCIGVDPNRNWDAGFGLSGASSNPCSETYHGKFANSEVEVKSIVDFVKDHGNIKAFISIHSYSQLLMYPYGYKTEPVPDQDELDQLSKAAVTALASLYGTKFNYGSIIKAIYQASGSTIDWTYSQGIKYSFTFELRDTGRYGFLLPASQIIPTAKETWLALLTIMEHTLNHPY
Outline: (§1)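 Peptide was incubated with or without carboxypeptidase A at 50:1 (w/w) in 50 mM Tris/100 mM NaCl pH 7.5 at 37 °C for up to 6 h. Collected peaks were checked by MALDI-TOF, and stability was judged from UPLC peak areas.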

[2] = (§2) Stability of the compound in 100 mM sodium citrate buffer assessed as pepsin (unknown origin)-mediated compound degradation by measuring intact compound level at pH 2.5 at 37 degC after 4 hrs by UPLC analysis; type: ADME; conditions: human, buffer, pH 2.5, 4 h
[3] = Stability of the compound in boiling water assessed as compound remaining after 1 hr by UPLC analysis; type: physicochemical; conditions: read-out: Stability
Escherichia coli = experiment: Antibacterial activity against Escherichia coli ATCC 25922 up to 100 uM by radial diffusion assay; type: functional, organism-based
Outline: (§3)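 Radial diffusion assay under low-salt conditions (10 mM Na3PO4). Strains were grown in trypticase soy broth. D4R peptide dendrimer was the positive control.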

[4] = Hemolytic activity in human type O+ erythrocytes up to 10 uM after 4 hrs by spectrophotometric analysis; type: ADME, cell-based; conditions: erythrocyte
Outline: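 Erythrocytes came from fresh type O+ blood of a healthy volunteer. Cells were pelleted at 1000 rpm for 15 min, washed three times in PBS and diluted 100X in PBS. Peptide at various concentrations was mixed with an equal volume of cells for 4 h at 37 °C. Plates were spun at 1000 rpm for 5 min and supernatant absorbance read at 415 nm. Controls were 0.1% Triton X-100 and PBS.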

carboxypeptidase A = molecular target: T2, carboxypeptidase A (Homo sapiens, UniProt P15085); experiment: Stability of the compound in Tris buffer assessed as carboxypeptidase A (unknown origin)-mediated compound degradation by measuring intact compound level at pH 7.5 at 37 degC after 6 hrs by UPLC analysis; type: ADME; conditions: read-out: Stability; outline: as §1
T2 sequence (P15085 whole entry): T1 sequence (P15085 whole entry)

trypsin = experiment: Stability of the compound in NH4HCO3 buffer assessed as trypsin (unknown origin)-mediated degradation by measuring intact compound level at pH 7.8 at 37 degC after 8 hrs by UPLC analysis; type: ADME; conditions: human, read-out: Stability
[5] = molecular target: T3, Carboxypeptidase A1 (Bos taurus) (UniProt P00730); experiment: Inhibition of bovine carboxypeptidase A using N-(4-methoxyphenylazoformyl)phenylalanine as substrate at 0.1 to 100 uM
T3 sequence (whole entry): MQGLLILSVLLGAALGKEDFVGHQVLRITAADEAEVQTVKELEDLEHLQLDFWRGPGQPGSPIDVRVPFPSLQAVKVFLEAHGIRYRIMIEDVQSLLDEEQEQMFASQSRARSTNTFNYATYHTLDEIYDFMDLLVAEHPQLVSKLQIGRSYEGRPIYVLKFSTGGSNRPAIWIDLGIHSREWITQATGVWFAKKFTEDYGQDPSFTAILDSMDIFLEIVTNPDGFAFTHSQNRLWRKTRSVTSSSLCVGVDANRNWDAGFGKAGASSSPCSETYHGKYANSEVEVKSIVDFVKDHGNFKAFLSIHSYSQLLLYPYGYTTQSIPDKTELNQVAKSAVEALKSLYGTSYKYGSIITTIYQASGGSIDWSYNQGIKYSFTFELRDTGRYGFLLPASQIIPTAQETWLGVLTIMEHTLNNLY
Outline: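 Peptide at 0.1–100 µM was combined with 0.1 mM N-(4-methoxyphenylazoformyl)phenylalanine substrate. The reaction was started with 25 nM bovine carboxypeptidase A, and substrate hydrolysis was followed at 350 nm.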

pepsin = experiment: as §2; type: ADME; conditions: human, pepsin in 100 mM sodium citrate buffer, pH 2.5; read-out: Stability
Staphylococcus aureus = experiment: Antibacterial activity against Staphylococcus aureus ATCC 12600 up to 100 uM by radial diffusion assay; type: functional, organism-based; outline: as §3
Candida albicans = experiment: Antifungal activity against Candida albicans 11006 up to 100 uM by radial diffusion assay; type: functional, organism-based; outline: as §3
Vero = experiment: Cytotoxicity against African green monkey Vero cells at 10 uM after 24 hrs by Presto Blue-based cell viability assay; conditions: chlorocebus sabaeus
Outline: (§4)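 Cells were seeded at 8 x 10^3 per well in DMEM with 10% FBS and 1% penicillin/streptomycin, at 37 °C under 5% CO2. After 24 h, peptide was added at 0.01–10 µM in triplicate for 24 h. PrestoBlue was then added for 1 h at 37 °C and absorbance read at 570 nm. Controls were 1% Triton X-100 and PBS.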

HUVEC = experiment: Cytotoxicity against HUVEC at 10 uM after 24 hrs by Presto Blue-based cell viability assay; conditions: human; outline: as §4

Stability [1]	Stability (Carboxypeptidase A1)	Stability [2]	remaining at 1 h [3] [%]	remaining at 6 h (carboxypeptidase A) [%]	remaining at 8 h (trypsin) [%]	inhibition [5]	remaining at 4 h (pepsin) [%]	Structure (SMILES)	Activity (Escherichia coli)	Activity [4]	Activity (Staphylococcus aureus)	Activity (Candida albicans)	Activity (Vero)	Activity (HUVEC)
Unstable	Unstable	Unstable						CC(C)C[C@H](NC(=O)[C@H](CCCNC(=N)N)NC(=O)CNC(=O)[C@H](CCCNC(=N)N)NC(=O)[C@H](CCCNC(=N)N)NC(=O)[C@H](Cc1ccc(O)cc1)NC(=O)[C@H](CC(C)C)NC(=O)[C@@H](N)CCCNC(=N)N)C(=O)N[C@@H](Cc1ccc(O)cc1)C(=O)N[C@@H](CCCNC(=N)N)C(=O)N[C@@H](CCCNC(=N)N)C(=O)N[C@@H](CC(N)=O)C(=O)N[C@@H](Cc1cnc[nH]1)C(=O)N[C@H](C(=O)O)C(C)C (H-RLYRRGRLYRRNHV-OH)						
Unstable	Unstable	Unstable						CC(C)C[C@H](NC(=O)[C@@H]1CCCN1C(=O)[C@H](CO)NC(=O)[C@H](Cc1ccccc1)NC(=O)CNC(=O)[C@@H]1CCCN1C(=O)[C@@H]1CCCN1C(=O)[C@H](CCCN=C(N)N)NC(=O)[C@@H](N)CCCCN)C(=O)O						
			96	> 90	73	inactive	> 90	CC[C@H](C)[C@H](NC(=O)[C@@H](NC(=O)[C@H](CC(N)=O)NC(=O)[C@@H]1CSSC[C@@H]2NC(=O)[C@H](CC(=O)O)NC(=O)[C@H](CO)NC(=O)[C@H](CC(N)=O)NC(=O)[C@H](CO)NC(=O)[C@H](CCCNC(=N)N)NC(=O)[C@@H]3CSSC[C@H](NC(=O)[C@H]([C@@H](C)CC)NC(=O)[C@H](CCCNC(=N)N)NC(=O)[C@H](Cc4c[nH]c5ccccc45)NC(=O)[C@H]([C@@H](C)CC)NC(=O)[C@H]([C@@H](C)CC)NC(=O)[C@H](CC(N)=O)NC2=O)C(=O)N[C@@H](CCCNC(=N)N)C(=O)N[C@@H](CC(=O)O)C(=O)NCC(=O)N[C@@H](CSSC[C@H](NC(=O)[C@H](CC(C)C)NC(=O)[C@@H](N)CCC(N)=O)C(=O)N[C@@H](CC(C)C)C(=O)N[C@@H](CCC(N)=O)C(=O)N3)C(=O)N1)C(C)C)C(=O)O (H-QLCLQCRSNSDCNIIWRICRDGCCNVI-OH; disulfide 3-23, 6-19, 12-24)	inactive	Non-toxic	inactive	inactive	Non-toxic	Non-toxic
